TNAP act DEA: activates human TNAP at intermediate phosphate acceptor concentration | P05186 | purified TNAP, CDP-star luminescence, 100 mM DEA, 30 min; hits give high values; scale: 0 levamisole-inhibited, 1 vehicle-only enzyme | activation factor at 20 µM | 64,000 tested, under 10 active;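 active means activation factor of at least 2 at 20 µM, relative to controls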
Target sequence (P05186 whole entry, looked up): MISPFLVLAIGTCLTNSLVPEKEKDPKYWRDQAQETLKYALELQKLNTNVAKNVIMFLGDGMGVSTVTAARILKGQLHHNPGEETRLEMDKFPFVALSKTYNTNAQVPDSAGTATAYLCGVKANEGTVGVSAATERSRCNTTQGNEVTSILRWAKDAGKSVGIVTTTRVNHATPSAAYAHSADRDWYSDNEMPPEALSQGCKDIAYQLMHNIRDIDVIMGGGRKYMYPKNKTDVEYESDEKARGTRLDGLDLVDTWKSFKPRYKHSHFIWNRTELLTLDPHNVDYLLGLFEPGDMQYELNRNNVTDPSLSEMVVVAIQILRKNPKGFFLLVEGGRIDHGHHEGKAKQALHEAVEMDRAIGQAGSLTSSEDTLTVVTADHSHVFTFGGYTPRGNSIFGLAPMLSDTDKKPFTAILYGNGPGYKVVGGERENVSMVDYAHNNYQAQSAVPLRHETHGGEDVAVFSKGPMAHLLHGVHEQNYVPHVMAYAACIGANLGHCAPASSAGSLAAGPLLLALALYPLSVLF
MT1-MMP txn act: activates MT1-MMP transcription. HT1080 MT1-MMP promoter luciferase reporter, luminescence, overnight; hits give high values. activation factor at 10 µM. actives 0.16% (n = 86,000);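 active means activation factor of at least 2 for MT1-MMP transcription at 10 µM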
Mac1 fbg enh: increases human CD11b/CD18 adhesion to fibrinogen; P05107+P11215; K562 CD11b/CD18 adhesion to fibrinogen, ATPlite luminescence; activation, % at 10 µM; actives 0.07% (n = 93,000); AID 1499;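 active means 10 µM primary screen giving 50% or more activity, confirmed by 40% or more on retest at that dose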
SF-1 act: activators of human nuclear receptor SF-1 | actives 1.9% (n = 65,000) | activation, % at 10 µM | CHO-K1 Gal4-SF-1 LBD luciferase reporter; % increase over DMSO SF-1-specific signal | Q13285;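 active means activation above the mean activation of all tested compounds plus 3 SD, cut at about 50% in these data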
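Material: CHO-K1 cells with Gal4–hSF-1 LBD chimera plus Gal4-driven luciferase / Input: 4,000 CHO-K1 cells per well / Incubation: compound exposure 20 h at 37 °C / Signal: luminescence read 15 min after SteadyLite luciferase reagent, after room-temperature equilibration / Read-out: percent activation versus DMSO / Benchmarks: DMSO negative control and −SF1 background wells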
CD11b adhes inh: inhibitors of human CD11b/CD18 binding to fibrinogen | P05107+P11215 | K562 CD11b/CD18 adhesion to fibrinogen, ATPlite luminescence; Mn2+ added to activate the integrin | inhibition, % at 10 µM | actives 0.54% (n = 93,000) | AID 1497;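 active means primary inhibition of 50% or more at 10 µM, then 40% or more on retest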
RORa activator: RORA (human) activation; actives 1.5% (n = 65,000); AID 560; P35398; activation, % at 10 µM; CHO-K1 Gal4-RORA LBD luciferase reporter, luminescence; percent increase over mock-subtracted basal signal;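 active means activation above the mean of all tested compounds plus 3 SD, cut at about 49% in these data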;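 further: 0% = DMSO-treated RORA cells and 100% = added signal equal to DMSO minus mock-transfected cells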
The depositor's hits bear a star; . = no result shown. Rows were chosen to be rich in hits. Some 2.1% of all compounds tested hit in one or more screens of this group.

SMILES	TNAP act DEA	MT1-MMP txn act	Mac1 fbg enh	SF-1 act	CD11b adhes inh	RORa activator
Cn1c(SCC(=O)N2CCOCC2)nnc1-c1cnccn1	0.9	1.1	0	6	-18	2
COc1ccc(-c2nc(-c3cccc(C)c3)[nH]c(=O)c2C#N)cc1	.	.	-2	.	4	.
Cc1ccc(-c2cc(-c3cccc(F)c3)n[nH]2)c(O)c1	1	1.8	0	53*	0	68*
Cc1ccccc1Nc1cc(=O)oc2ccccc12	.	.	-4	.	11	.
CC1(C)Cc2c(sc3nc(-c4cc5ccccc5o4)n(N)c(=O)c23)CO1	1	1.2	0	35	-17	59*
CC(=O)c1cnc2c(-c3ccc(Cl)cc3)cnn2c1C	.	2.1*	.	.	.	.
O=C(C1CC1)N1CCC(c2nc(-c3ccc(S(=O)(=O)NCC4CCCO4)cc3)no2)CC1 (centres undefined)	0.8	1	-3	-6	62*	0
Cc1occc1-c1nnc(SCC(=O)Nc2nc(C(C)(C)C)cs2)o1	.	1.1	-1	.	-2	.
Clc1ccc2c(Cl)c(-c3nnc(-c4ccccc4)o3)sc2c1	.	1.5	.	.	.	.
Cn1c(NCc2ccccc2Cl)nc2ccccc21	0.9	1.2	.	46	.	50*
Cn1c(N)c(C(=O)CSc2ccc3c(c2)OCCO3)c(=O)n(C)c1=O	0.9	1.1	.	10	.	4
COc1cccc(C(=O)Nc2nc(-c3ccc4c(c3)OCO4)cs2)c1	.	.	0	.	65	.
O=C(NCc1ccccc1)c1c(F)c(F)c(F)c(F)c1F	0.9	1.1	-4	-6	43	-23
Cc1cc2nc3c(c(=O)n2[nH]1)CCCC3	1	1.1	-1	15	-34	-1
Clc1ccc2nc(N3CCCCC3)sc2c1	0.9	1.8	-2	65*	8	29
COc1ccc(-c2csc(NC(=O)CC(C)C)n2)cc1	.	1.4	.	.	.	.
COC(=O)c1ccc(COC(=O)c2[nH]c(C)c(C(C)=O)c2C)o1	0.9	1.1	-8	-25	76*	2
Cc1nn(C)cc1C=NCCOCc1ccccc1	.	1.1	.	.	.	.
COCC(=O)Nc1ccccc1C(=O)Nc1ccc(OC)cc1	0.9	1.2	0	59*	6	19
CCCOC(=O)c1sc2nc3c(cc2c1N)C(=O)CCC3	0.9	1.3	8	60*	-30	35
NC(=O)c1ccsc1NC(=O)COC(=O)Cc1cccc2ccccc12	.	1	-8	.	84*	.
COc1ccc2c(c1)S/C(=C\C(=O)c1ccncc1)N2C	0.9	1.4	-1	46	-7	58*
Cc1nc(N)sc1-c1csc(Nc2ccccn2)n1	0.9	1.4	12	31	-11	57*
O=C(Cc1ccccc1)Nc1ccc2oc(-c3ccncc3)nc2c1	1	1.1	2	7	5	23
C=C(C)CSc1nncn1/N=C/c1ccc(OC)cc1	0.8	1.9	-3	55*	10	49*
SMILES	TNAP act DEA	MT1-MMP txn act	Mac1 fbg enh	SF-1 act	CD11b adhes inh	RORa activator
CCc1cccc2c(-c3ccccc3)c3c(nc12)OCC3	.	1.1	.	.	.	.
COc1ccc(NC(=O)Nc2ccc3nccnc3c2)cc1	0.9	1.3	1	51*	-2	57*
CSc1nc(NC(C)(C)C)nc(Oc2ccc(=O)n(C)n2)n1	.	1.1	.	.	.	.
COCCCNC(=O)c1cc2c(=O)n3cc(C)ccc3nc2nc1NCC1CCCO1 (centres undefined)	.	.	0	.	-4	.
CCC/C=C(\CCC)C(NC(=O)c1ccc(C(F)(F)F)cc1)c1ccccc1 (centres undefined)	.	1.2	.	.	.	.
CC1(C)CC(=O)c2cnc(N)nc2C1	.	2.4*	.	.	.	.
CC(=O)c1ccc(NC(=O)c2cnn3ccccc23)cc1	.	.	1	.	3	.
Cc1nn(C)cc1/C=C/C(=O)c1cccs1	.	2.5*	.	.	.	.

High-throughput results: PubChem BioAssay, several laboratories
